Several values for one entry are separate records, joined by “and”; a condition that tells them apart may be missing. Equal values may be shown once. Each block holds one molecule with its values, some of them ahead of it.
How the values were obtained:
[1] = system: P388; assay: Compound was evaluated for antitumor activity against mice implanted with lymphatic leukemia P388 cells (10e6 tumor cells) after intraperitoneal administration of 100 mg/kg per injection (1-5 days); type: functional; details: Mus musculus, P388, ip
In short: (§1)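 Mice implanted ip with 10⁶ lymphocytic leukemia P388 cells; drug given ip on days 1-5. Read-out is % increase in life span (% ILS) versus untreated controls, reported at the highest nontoxic dose tested.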

[2] = system: L1210; assay: Effect on the mitosis of cultured L1210 cells measured in metaphase at 12 hours and 0 uM concentration; type: functional, Mus musculus
In short: (§2)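 Cultured L1210 cells were exposed for 12 h to 0, 3, 10, 30, 50 or 100 μM agent. Read-out was the percentage of cells in metaphase.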

[3] = system: L1210; assay: Concentration required to inhibit proliferation of cultured lymphoid leukemia L1210 cells to 50% growth over 48 hours; type: functional, cell-based; details: Mus musculus, L1210, 48 h
In short: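 Cultured lymphoid leukemia L1210 cells were exposed to agent for 48 h. IC50 is the micromolar concentration that holds proliferation to 50% growth.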

[4] = system: L1210; assay: Effect on the mitosis of cultured L1210 cells measured in metaphase at 12 hours and 3 uM concentration; type: functional, Mus musculus; in short: as §2
[5] = system: L1210; assay: Effect on the mitosis of cultured L1210 cells measured in metaphase at 12 hours and 10 uM concentration; type: functional, Mus musculus; in short: as §2
[6] = system: L1210; assay: Effect on the mitosis of cultured L1210 cells measured in metaphase at 12 hours and 50 uM concentration; type: functional, Mus musculus; in short: as §2
[7] = system: L1210; assay: Effect on the mitosis of cultured L1210 cells measured in metaphase at 12 hours and 100 uM concentration; type: functional, Mus musculus; in short: as §2
[8] = system: L1210; assay: Effect on the mitosis of cultured L1210 cells measured in metaphase at 12 hours and 30 uM concentration; type: functional, Mus musculus; in short: as §2
[9] = system: P388; assay: Compound was evaluated for antitumor activity against mice implanted with lymphatic leukemia P388 cells (10e6 tumor cells) after intraperitoneal administration of 200 mg/kg per injection (1-5 days); type: functional; details: Mus musculus, P388, ip; in short: as §1
[10] = system: L1210; assay: Compound was evaluated for antitumor activity against mice implanted with lymphatic leukemia L1210 cells (10e6 tumor cells) after intraperitoneal administration of 200 mg/kg per injection (1-15 days); details: Mus musculus, L1210, ip
[11] = system: HEp-2; assay: Compound's concentration required to inhibit proliferation of cultured HEP-2 cells to 50% growth during 48 hours.; type: functional, cell-based; details: Homo sapiens, HEp-2, 48 h
[12] = system: P388; assay: Compound was evaluated for antitumor activity against mice implanted with lymphatic leukemia P388 cells (10e6 tumor cells) after intraperitoneal administration of 2 mg/kg per injection (1-5 days); type: functional; details: Mus musculus, P388, ip; in short: as §1
[13] = system: P388; assay: Compound was evaluated for antitumor activity against mice implanted with lymphatic leukemia P388 cells (10e6 tumor cells) after intraperitoneal administration of 200 mg/kg per injection; type: functional; details: Mus musculus, P388, ip
[14] = system: P388; assay: Compound was evaluated for antitumor activity against mice implanted with lymphatic leukemia P388 cells (10e6 tumor cells) after intraperitoneal administration of 200 mg/kg per injection (highest dose tested); type: functional; details: Mus musculus, P388, ip
In short: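 Mice implanted ip with 10⁶ P388 leukemia cells and treated ip on days 1-5. % increase in life span is reported at the highest dose tested.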

[15] = Compound's concentration required to inhibit proliferation of cultured KB cells to 50% growth during 48 hours.; type: functional, cell-based; details: Homo sapiens
[16] = system: L1210; assay: Compound was tested in vivo against mitosis of […] metaphase after 12 hr at 600 mg/kg dose; type: functional, Mus musculus
In short: (§3)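 Mice implanted ip with L1210 leukemia cells got a single ip injection of test agent or control. Cells were harvested 6, 12 and 24 h after treatment and scored for percentage of cells in metaphase.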

[17] = system: L1210; assay: Effect of the compound(50 uM) on DNA synthesis in L1210 cells in culture measured as incorporation of [3H]dThd; type: functional, Mus musculus
In short: (§4)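 Cultured L1210 cells were treated with agent at 2.5–50 μM. Labeled precursor incorporation is reported as percent of control: [3H]dThd into DNA, […] into DNA and RNA, and [3H]L-Leu into protein.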

[18] = system: L1210; assay: Effect on the mitosis of cultured L1210 cells measured ain metaphase t 12 hours and 3 uM concentration; type: functional, Mus musculus; in short: as §2
[19] = system: L1210; assay: Effect on the mitosis of cultured L1210 cells measured in metaphase t 12 hours and 30 uM concentration; type: functional, Mus musculus; in short: as §2
[20] = system: L1210; assay: Compound was tested in vivo against mitosis of […] metaphase after 24 hr at 400 mg/kg dose; type: functional, Mus musculus; in short: as §3
[21] = system: L1210; assay: Effect of the compound(50 uM) on DNA synthesis in L1210 cells in culture measured as incorporation of [5-3H]-Urd; type: functional, Mus musculus; in short: as §4
[22] = system: L1210; assay: Effect of the compound(50 uM) on DNA synthesis in L1210 cells in culture measured as incorporation of [3H]L-Leu; type: functional, Mus musculus; details: in the assay text read “protein synthesis” for “DNA synthesis”; in short: as §4
[23] = system: L1210; assay: Effect of the compound(25 uM) on RNA synthesis in L1210 cells in culture measured as […]; type: functional, Mus musculus
[24] = system: L1210; assay: Compound was tested in vivo against mitosis of […] metaphase after 24 hr at 600 mg/kg dose; type: functional, Mus musculus; in short: as §3
[25] = system: P388; assay: Compound was evaluated for antitumor activity against mice implanted with lymphatic leukemia P388 cells (10e6 tumor cells) after intraperitoneal administration of 240 mg/kg per injection (1-5 days); type: functional; details: Mus musculus, P388, ip; in short: as §1
[26] = system: L1210; assay: Effect of the compound(10 uM) on DNA synthesis in L1210 cells in culture measured as incorporation of [5-3H]-Urd; type: functional, Mus musculus
[27] = system: L1210; assay: Effect of the compound(10 uM) on RNA synthesis in L1210 cells in culture measured as incorporation of [5-3H]-Urd; type: functional, Mus musculus; in short: as §4
[28] = system: L1210; assay: Effect of the compound(50 uM) on RNA synthesis in L1210 cells in culture measured as incorporation of [5-3H]-Urd; type: functional, Mus musculus; in short: as §4
[29] = system: L1210; assay: Effect of the compound(25 uM) on DNA synthesis in L1210 cells in culture measured as incorporation of [5-3H]-Urd; type: functional, Mus musculus; in short: as §4
[30] = system: L1210; assay: Effect of the compound(25 uM) on DNA synthesis in L1210 cells in culture measured as incorporation of [3H]L-Leu; type: functional, Mus musculus; details: in the assay text read “protein synthesis” for “DNA synthesis”; in short: as §4
[31] = system: L1210; assay: Compound was tested in vivo against mitosis of […] metaphase after 6 hr at 400 mg/kg dose; type: functional, Mus musculus; in short: as §3
[32] = system: L1210; assay: Compound was tested in vivo against mitosis of […] metaphase after 6 hr at 600 mg/kg dose; type: functional, Mus musculus; in short: as §3
[33] = system: L1210; assay: Effect of the compound(10 uM) on DNA synthesis in L1210 cells in culture measured as incorporation of [3H]L-Leu; type: functional, Mus musculus; details: in the assay text read “protein synthesis” for “DNA synthesis”; in short: as §4
[34] = system: L1210; assay: Compound was tested in vivo against mitosis of […] metaphase after 12 hr at 400 mg/kg dose; type: functional, Mus musculus; in short: as §3

SMILES: CCOC(=O)Nc1cc(NC(C)/C(=N/O)c2cccc([N+](=O)[O-])c2)c([N+](=O)[O-])c(N)n1 (configuration not stated)
ILS at 100 mg/kg [1]: 25% | Cells in metaphase [2]: 2% | IC50 [3]: 32 µM | Cells in metaphase [4]: 4% | Cells in metaphase [5]: 2% | Cells in metaphase [6]: 6% | Cells in metaphase [7]: 1% | Cells in metaphase [8]: 2%

IC50 [3]: 26 µM
SMILES: CCOC(=O)Nc1cc(N[C@@H](C)/C(=N\O)c2ccc(O)cc2)c([N+](=O)[O-])c(N)n1

SMILES: CCOC(=O)Nc1cc(N[C@@H](C)[C@H](O)c2ccc(O)cc2)c([N+](=O)[O-])c(N)n1
IC50 [3]: 12 µM | ILS at 200 mg/kg [9]: 20%

IC50 [3]: 53 µM
SMILES: CCOC(=O)Nc1cc(NC(C)C(O)Cc2ccccc2)c([N+](=O)[O-])c(N)n1 (configuration not stated)

IC50 [3]: 24 µM
SMILES: CCOC(=O)Nc1cc(N[C@@H](C)C(=O)c2ccc(O)cc2)c([N+](=O)[O-])c(N)n1

SMILES: CCOC(=O)Nc1cc(N[C@H](C)[C@@H](O)c2ccccc2)c(N)c(N)n1
IC50 [3]: 5.9 µM | ILS at 200 mg/kg [9]: 10%

IC50 [3]: 44 µM
SMILES: CCOC(=O)Nc1cc(N[C@H](C)C(=O)c2ccc(O)cc2)c([N+](=O)[O-])c(N)n1

SMILES: CCOC(=O)Nc1cc(NC(c2ccccc2)c2ccccc2)c(N)c(N)n1
ILS at 200 mg/kg [10]: 0% | IC50 [11]: 260 nM

SMILES: CCOC(=O)Nc1cc(N[C@@H](C)/C(=N/O)c2ccc(O)cc2)c([N+](=O)[O-])c(N)n1
ILS at 2 mg/kg [12]: 90% | IC50 [3]: 6.7 µM

SMILES: CCOC(=O)Nc1cc(N/N=C/c2ccccc2)c(N)c(N)n1
ILS at 200 mg/kg [13]: 3%

IC50 [3]: 21 µM
SMILES: CCOC(=O)Nc1cc(NC(C)C(O)COc2ccccc2)c(N)c(N)n1 (configuration not stated)

SMILES: CCCCC(Nc1cc(NC(=O)OCC)nc(N)c1N)C(C)O (configuration not stated)
IC50 [3]: 1.7 µM | ILS at 200 mg/kg [14]: 45%

IC50 [3]: > 100 µM
SMILES: CCOC(=O)Nc1cc(NC(CC)C(=O)c2ccccc2)c([N+](=O)[O-])c(N)n1 (configuration not stated)

SMILES: CCOC(=O)Nc1cc(N[C@@H](C)[C@H](O)c2ccc(O)cc2)c(N)c(N)n1
ILS at 100 mg/kg [1]: 58% | IC50 [3]: 0.62 µM

IC50 [3]: 89 µM
SMILES: CCOC(=O)Nc1cc(NC(C)C(=O)COc2ccccc2)c([N+](=O)[O-])c(N)n1 (configuration not stated)

IC50 [3]: 55 µM
SMILES: CCOC(=O)Nc1cc(NC(C)C(O)COc2ccccc2)c([N+](=O)[O-])c(N)n1 (configuration not stated)

SMILES: CCOC(=O)Nc1cc(NCCc2ccccc2)c([N+](=O)[O-])c(N)n1
IC50 [15]: > 100 µM

SMILES: CCOC(=O)Nc1cc(NC(C)/C(=N/O)c2ccccc2)c([N+](=O)[O-])c(N)n1 (configuration not stated)
Cells in metaphase [16]: 1.4% | Control [17]: 12% | Cells in metaphase [18]: 2% | Cells in metaphase [19]: 4% | Cells in metaphase [20]: 1.6% | Control [21]: 17% | Cells in metaphase [2]: 2% | Control [22]: 37% | IC50 [3]: 32 µM | Control [23]: 22% | Cells in metaphase [24]: 0.4% | ILS at 240 mg/kg [25]: 80% | Uridine incorporation into DNA (% of control) [26]: 38% and 42% | Control [27]: 55% | Control [28]: 24% | Control [29]: 25% and 13% | Control [30]: 101% | Cells in metaphase [5]: 3% | Cells in metaphase [6]: 14% | Cells in metaphase [31]: 0.6% | Cells in metaphase [32]: 0.9% | Control [33]: 79% | Cells in metaphase [7]: 5% | Cells in metaphase [34]: 0.8%

IC50 [3]: > 100 µM
SMILES: CCOC(=O)Nc1cc(NN(C)C(=N)c2ccccc2)c([N+](=O)[O-])c(N)n1

IC50 [3]: 45 µM
SMILES: CCOC(=O)Nc1cc(NC(/C(=N/O)c2ccccc2)c2ccccc2)c([N+](=O)[O-])c(N)n1 (configuration not stated)

SMILES: CC[C@]1(O)C[C@H]2CN(CCc3c([nH]c4ccccc34)[C@@](C(=O)OC)(c3cc4c(cc3OC)N(C=O)[C@H]3[C@@](O)(C(=O)OC)[C@H](OC(C)=O)[C@]5(CC)C=CCN6CC[C@]43[C@@H]65)C2)C1 [VINCRISTINE]
ILS at 2 mg/kg [12]: 85%

Source: ChEMBL document CHEMBL1126221, “Antimitotic agents: structure-activity studies with some pyridine derivatives” (J Med Chem, 1992)
